Results on 31 compounds are retold here after ChEMBL document CHEMBL1156059, “Thienopyrimidine-based P2Y12 platelet aggregation inhibitors” (Bioorg Med Chem Lett, 2009).

A value given as a limit tells only on which side of the number the result lay.

The species entered for one assay is Homo sapiens. The experiment in a line: Ratio of Ki for human recombinant P2Y12 in presence of HSA and AGP to Ki for human recombinant P2Y12. Summed up:
(§1)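 Same 33P 2-MeSADP filtration binding on recombinant human P2Y12 CHO membranes (1 or 0.3 µg/well), room temperature, 1 h. Membranes were prepared with 5X HSA (1.75%) and 5X AGP (0.075%). Compounds were run as a seven-point threefold series from 10 µM, in triplicate. Fold shift is the Ki with added protein divided by the Ki without protein.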

Assay [1] can be described thus: Antiplatelet aggregatory activity in human platelet rich plasma assessed as inhibition of ADP-induced platelet aggregation. Type of assay: functional. The essentials: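 Human PRP was obtained by centrifuging whole blood at 200g for 15 min at room temperature, then adjusted to 300,000 platelets/µL with autologous platelet-poor plasma (2380g spin). Stirred PRP was mixed with compound, and aggregation was started with 20 µM ADP. Aggregation was read as the increase in light transmittance on a microplate spectrophotometer. Each concentration was run in duplicate.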

Assay [2] has as its target T1, P2Y purinoceptor 12 (Homo sapiens, UniProt Q9H244). The experiment in a line: Binding affinity to human recombinant P2Y12 receptor expressed on CHO cell membrane. It counts as cell membranes. Summed up: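 Competition binding against 33P 2-MeSADP (added as a 1 nM solution) on membranes from CHO cells transfected with recombinant human P2Y12. Membranes were used at 10, 1 or 0.3 µg/well depending on method. Buffer contained 0.02% BSA, ascorbic acid and protease inhibitors. Cold 2-MeSADP (1.5 µM solution) served as control. Compounds were run as a seven-point threefold series from 10 µM, in triplicate. Plates were incubated 1 h at room temperature, then GF/B filtered and scintillation counted.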

For assay [3], the target named is T1, P2Y purinoceptor 12. The experiment in a line: Binding affinity to human recombinant P2Y12 receptor expressed in CHO cell membrane in presence of HSA and human AGP. It counts as cell membranes. Summed up:
as §1

T1 sequence (Q9H244 whole entry): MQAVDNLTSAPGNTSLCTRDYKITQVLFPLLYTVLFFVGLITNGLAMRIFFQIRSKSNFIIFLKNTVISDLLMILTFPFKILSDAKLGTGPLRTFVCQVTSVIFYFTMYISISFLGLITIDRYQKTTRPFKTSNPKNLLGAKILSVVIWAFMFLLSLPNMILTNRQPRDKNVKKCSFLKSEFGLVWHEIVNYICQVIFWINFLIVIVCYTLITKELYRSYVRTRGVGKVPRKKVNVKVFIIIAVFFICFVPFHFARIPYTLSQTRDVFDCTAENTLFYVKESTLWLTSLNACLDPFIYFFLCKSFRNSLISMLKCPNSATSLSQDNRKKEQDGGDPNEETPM

Turning to `CCc1cc2c(N3CCN(C(=O)c4ccc(-c5ccccc5)cc4)CC3)nc(NCCCO)nc2s1`, in the assay filed under Homo sapiens, the Ratio Ki was 5.6. Further, the half-inhibitory concentration (IC50) in assay [1] was determined as 56000 nM. The Ki on P2Y purinoceptor 12 [2] turned out to be 78 nM; at P2Y purinoceptor 12 [3] it was 441 nM.
Regarding `CCc1cc2c(N3CCN(C(=O)CC(C)C)CC3)ncnc2s1`, the IC50 in assay [1] worked out at 8000 nM. Moreover, at P2Y purinoceptor 12 [2], the Ki was found to be 2100 nM.
In the case of `CCc1cc2c(N3CCN(C(=O)Oc4cccc5ccccc45)CC3)ncnc2s1`, in assay [1], the concentration for half-maximal inhibition (IC50) amounted to 1250 nM. Also, the Ki on P2Y purinoceptor 12 [2] amounted to 130 nM.
As for `CCc1cc2c(N3CCN(C(=O)COc4cccc(OC)c4)CC3)nc(NC(=O)NCCC(=O)O)nc2s1`, the Ratio Ki in the assay filed under Homo sapiens came out at 2.3. The IC50 in assay [1] is 39000 nM. The Ki at P2Y purinoceptor 12 [2] was 191 nM; at P2Y purinoceptor 12 [3], 447 nM.
Take `CCc1cc2c(N3CCN(C(=O)c4ccc(-c5ccccc5)cc4)CC3)nc(N3[C@@H](C(N)=O)CC[C@H]3C(N)=O)nc2s1`: the Ratio Ki in the assay listed under Homo sapiens was determined as 5. The IC50 in assay [1] was 3000 nM. Also, the values for the Ki at P2Y purinoceptor 12 [2] and on P2Y purinoceptor 12 [3] were 4 nM and 21 nM, respectively.
In the case of `CCc1cc2c(N3CCN(C(=O)Cc4ccccc4)CC3)ncnc2s1`, the 50% inhibitory concentration (IC50) in assay [1] stood at 28000 nM. Also, the inhibition constant Ki at P2Y purinoceptor 12 [2] turned out to be 660 nM.
With `CCc1cc2c(N3CCN(C(=O)Cc4ccccc4)CC3)nc(NC(=O)NCCC(=O)O)nc2s1`, in the assay filed under Homo sapiens, the Ratio Ki was found to be 1. Further, the concentration for half-maximal inhibition (IC50) in assay [1] is 16000 nM. Further, the inhibition constant Ki at P2Y purinoceptor 12 [2] stood at 223 nM; on P2Y purinoceptor 12 [3], 231 nM.
For the compound `CCc1cc2c(N3CCN(C(=O)c4ccc(-c5ccccc5)cc4)CC3)nc(NCCO)nc2s1`, the Ratio Ki in the assay filed under Homo sapiens is 4.4. For the same compound, the concentration for half-maximal inhibition (IC50) in assay [1] came out at 21000 nM. Also, the figures for the inhibition constant (Ki) at P2Y purinoceptor 12 [2] and on P2Y purinoceptor 12 [3] were 37 nM and 163 nM, respectively.
Consider `CCc1cc2c(N3CCN(C(=O)c4ccccc4)CC3)ncnc2s1`, for which the Ki at P2Y purinoceptor 12 [2] came out at 4400 nM.
With `CCc1cc2c(N3CCN(C(=O)CC(F)(F)F)CC3)nc(NC(=O)NCCC(=O)O)nc2s1`, the Ratio Ki in the assay filed under Homo sapiens was determined as 1. In addition, in assay [1], the IC50 was determined as 18000 nM. Besides, the inhibition constant Ki worked out at 177 nM on P2Y purinoceptor 12 [2] and 172 nM on P2Y purinoceptor 12 [3].
As to `CCc1cc2c(N3CCN(C(=O)CCCCOc4ccccc4)CC3)ncnc2s1`, the IC50 in assay [1] came out at 4000 nM.
For `CCc1cc2c(N3CCN(C(=O)c4ccc(-c5ccccc5)cc4)CC3)nc(N3CCC(N)CC3)nc2s1`, the Ratio Ki in the assay filed under Homo sapiens was determined as 1.3. The IC50 in assay [1] amounted to 40000 nM. Besides, the inhibitory constant (Ki) on P2Y purinoceptor 12 [2] is 240 nM; at P2Y purinoceptor 12 [3], 325 nM.
For the compound `CCc1cc2c(N3CCN(C(=O)Cc4ccc(F)c(F)c4)CC3)nc(NC(=O)NCCC(=O)O)nc2s1`, the Ratio Ki in the assay listed under Homo sapiens is 2. For the same compound, the IC50 in assay [1] was 34000 nM. Besides, the inhibition constant Ki at P2Y purinoceptor 12 [2] was determined as 68 nM; on P2Y purinoceptor 12 [3], 140 nM.
In the case of `CCc1cc2c(N3CCN(C(=O)c4ccc(-c5ccccc5)cc4)CC3)ncnc2s1`, the IC50 in assay [1] stood at 7000 nM. On P2Y purinoceptor 12 [2], the inhibition constant (Ki) stood at 29 nM.
On to `CCc1cc2c(N3CCN(C(=O)C(C)C)CC3)nc(NC(=O)NCCC(=O)O)nc2s1`, for which the Ratio Ki in the assay listed under Homo sapiens came out at 1.3. Further, the IC50 in assay [1] stood at 4000 nM. In addition, the Ki at P2Y purinoceptor 12 [2] is 36 nM; on P2Y purinoceptor 12 [3], 46 nM.
Take `CCc1cc2c(N3CCN(C(=O)c4ccc(-c5ccccc5)cc4)CC3)nc(N3CCC(O)C3)nc2s1` (stereo not drawn): in the assay listed under Homo sapiens, the Ratio Ki was 7. The 50% inhibitory concentration (IC50) in assay [1] is 37000 nM. Besides, the values for the Ki on P2Y purinoceptor 12 [2] and on P2Y purinoceptor 12 [3] were 35 nM and 241 nM, respectively.
`CCc1cc2c(N3CCN(C(=O)COc4ccccc4)CC3)nc(NC(=O)NCCC(=O)O)nc2s1`: the Ratio Ki in the assay listed under Homo sapiens was determined as 1.1. The 50% inhibitory concentration (IC50) in assay [1] was determined as 25000 nM. Besides, the inhibition constant Ki on P2Y purinoceptor 12 [2] was 539 nM; at P2Y purinoceptor 12 [3], 593 nM.
Regarding `CCc1cc2c(N3CCN(C(C)=O)CC3)nc(NC(=O)NCCC(=O)O)nc2s1`, in the assay filed under Homo sapiens, the Ratio Ki is 0.8. Besides, the 50% inhibitory concentration (IC50) in assay [1] was 38000 nM. For the same compound, the figures for the Ki at P2Y purinoceptor 12 [2] and at P2Y purinoceptor 12 [3] were 460 nM and 380 nM, respectively.
For `CCc1cc2c(N3CCN(C(=O)CCOc4ccccc4)CC3)nc(NC(=O)NCCC(=O)O)nc2s1`, in that order: 3.7, 86000 nM, 213 nM and 783 nM.
Consider `CCc1cc2c(N3CCN(C(=O)c4ccc(-c5ccccc5)cc4)CC3)nc(N3C[C@@H](O)C[C@H]3C(=O)O)nc2s1`, for which, in the assay listed under Homo sapiens, the Ratio Ki was 6. For the same compound, the IC50 in assay [1] is 4000 nM. The figures for the inhibition constant Ki at P2Y purinoceptor 12 [2] and at P2Y purinoceptor 12 [3] were 5 nM and 31 nM, respectively.
With `CCc1cc2c(N3CCN(C(=O)c4ccc(-c5ccccc5)cc4)CC3)nc(N3CCCC(C(N)=O)C3)nc2s1` (stereo not drawn), in the assay filed under Homo sapiens, the Ratio Ki came out at 6.5. The half-inhibitory concentration (IC50) in assay [1] worked out at 73000 nM. Also, the inhibition constant Ki on P2Y purinoceptor 12 [2] is 31 nM; on P2Y purinoceptor 12 [3], 203 nM.
For `CCc1cc2c(N3CCN(C(=O)c4ccc(-c5ccccc5)cc4)CC3)nc(N3CCN(C(=O)C(F)(F)F)CC3)nc2s1`, in that order: 2, greater than 100000 nM, 839 nM and 1810 nM.
As to `CCc1cc2c(N3CCN(C(=O)C(F)(F)F)CC3)ncnc2s1`, the half-maximal inhibitory concentration (IC50) in assay [1] came out at 18000 nM.
Regarding `CCc1cc2c(N3CCN(C(=O)c4ccc(-c5ccccc5)cc4)CC3)nc(NC[C@@H](O)CO)nc2s1`, the Ratio Ki in the assay listed under Homo sapiens is 4. In assay [1], the IC50 turned out to be 11000 nM. Also, the inhibition constant Ki on P2Y purinoceptor 12 [2] turned out to be 19 nM; on P2Y purinoceptor 12 [3], 75 nM.
Take `CCc1cc2c(N3CCN(C(=O)c4ccc(-c5ccccc5)cc4)CC3)nc(NCCC(=O)O)nc2s1`: in the assay filed under Homo sapiens, the Ratio Ki amounted to 15. Further, in assay [1], the 50% inhibitory concentration (IC50) turned out to be 57000 nM. In addition, at P2Y purinoceptor 12 [3], the Ki is 122 nM.
`CCc1cc2c(N3CCN(C(=O)c4ccc(-c5ccccc5)cc4)CC3)nc(N3CCNCC3)nc2s1`: the Ratio Ki in the assay listed under Homo sapiens was 1. The IC50 in assay [1] stood at 45000 nM. The Ki on P2Y purinoceptor 12 [2] is 410 nM; at P2Y purinoceptor 12 [3], 397 nM.
`CCc1cc2c(N3CCN(C(=O)CC(F)(F)F)CC3)ncnc2s1`: the IC50 in assay [1] was 28000 nM. The inhibition constant Ki on P2Y purinoceptor 12 [2] worked out at 2990 nM.
Regarding `CCc1cc2c(N3CCN(C(=O)c4ccc(-c5ccccc5)cc4)CC3)nc(NC(=O)NCCC(=O)O)nc2s1`, in the assay listed under Homo sapiens, the Ratio Ki was 3.3. The IC50 in assay [1] stood at 5000 nM. In addition, at P2Y purinoceptor 12 [3], the inhibition constant (Ki) came out at 10 nM.
Regarding `CCc1cc2c(N3CCN(C(=O)c4ccc(-c5ccccc5)cn4)CC3)nc(NC(=O)NCCC(=O)O)nc2s1`, in the assay listed under Homo sapiens, the Ratio Ki is 4.3. Further, in assay [1], the half-maximal inhibitory concentration (IC50) came to 42000 nM. The values for the Ki on P2Y purinoceptor 12 [2] and at P2Y purinoceptor 12 [3] were 37 nM and 161 nM, respectively.
Turning to `CCc1cc2c(N3CCN(C(=O)c4ccc(-c5ccccc5)cc4)CC3)nc(N3CC(O)C3)nc2s1`, the Ratio Ki in the assay listed under Homo sapiens came out at 11. Also, in assay [1], the half-inhibitory concentration (IC50) was 30000 nM. The Ki at P2Y purinoceptor 12 [2] worked out at 27 nM; at P2Y purinoceptor 12 [3], 297 nM.
For `CCC(=O)N1CCN(c2nc(NC(=O)NCCC(=O)O)nc3sc(CC)cc23)CC1`, in the assay listed under Homo sapiens, the Ratio Ki was determined as 1.2. Moreover, the 50% inhibitory concentration (IC50) in assay [1] was found to be 16000 nM. Also, the values for the inhibition constant Ki on P2Y purinoceptor 12 [2] and on P2Y purinoceptor 12 [3] were 295 nM and 367 nM, respectively.

Usually IC50 stands for the concentration needed to halve the response being measured. The term Ki denotes a dissociation constant, usually derived from enzyme kinetics or from competition with a known ligand.
